Test results taken from ChEMBL document CHEMBL4765234 (J Med Chem, 2016).
Calls of active or inactive are those of the source. The calls are words filed in the database; no cut-off is given here.

Columns and labels:
[1] = target: T1, Peroxisome proliferator-activated receptor alpha (Homo sapiens) (UniProt Q07869); assay: Displacement of [3H]-[…] from PPARalpha (unknown origin) expressed in baculovirus infected Sf9 insect cells upto 30 uM measured after 10 hrs by microbeta scintillation counting analysis; conditions: dose microM <=30, time 10.0 hrs
T1 sequence (whole entry): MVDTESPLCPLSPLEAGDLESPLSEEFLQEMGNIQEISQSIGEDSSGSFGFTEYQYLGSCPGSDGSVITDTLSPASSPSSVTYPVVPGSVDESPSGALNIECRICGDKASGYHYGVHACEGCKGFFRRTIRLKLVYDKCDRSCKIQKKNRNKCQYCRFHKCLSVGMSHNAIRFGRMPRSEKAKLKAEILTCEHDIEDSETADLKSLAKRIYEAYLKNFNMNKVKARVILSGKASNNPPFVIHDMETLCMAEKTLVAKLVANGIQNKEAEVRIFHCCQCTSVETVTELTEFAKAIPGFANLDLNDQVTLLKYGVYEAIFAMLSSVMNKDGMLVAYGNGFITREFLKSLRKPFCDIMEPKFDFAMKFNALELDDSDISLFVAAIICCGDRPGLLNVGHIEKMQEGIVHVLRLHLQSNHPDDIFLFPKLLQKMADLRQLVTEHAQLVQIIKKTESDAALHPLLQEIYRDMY
In short: (§1)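 Scintillation proximity assay. Sf9 lysates with baculovirus-expressed PPARα (0.3 μg), PPARδ (0.5 μg) or PPARγ (1.25 μg), each with RXRα, were bound via biotinylated DR2 oligo (0.126 nM) to streptavidin yttrium silicate beads. Buffer was HEPES pH 7.8 with KCl, MgCl2, DTT, CHAPS, 14% glycerol and salmon sperm DNA. A 3H reference agonist ligand was used, with 11 compound concentrations, for 10 h. Nonspecific binding was defined with 10000 nM unlabeled reference. Ki was derived from IC50.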

[2] = AUC in hyperglycemic Balb/c mouse plasma at 29.4 mg/kg measured upto 60 mins; format: ADME, organism-based; design: dose 29.4 mg/kg, time <=60
[3] = Protein binding in plasma (unknown origin) by equilibrium dialysis method; format: ADME, cell-free; conditions: human, read-out: PPB
In short: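 Plasma protein binding measured by equilibrium dialysis.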

[4] = target: T2, Peroxisome proliferator-activated receptor gamma (Homo sapiens) (UniProt P37231); assay: Displacement of [3H]-[…] from PPARgamma (unknown origin) expressed in baculovirus infected Sf9 insect cells upto 30 uM measured after 10 hrs by microbeta scintillation counting analysis; conditions: dose microM <=30, time 10.0 hrs; in short: as §1
T2 sequence (whole entry): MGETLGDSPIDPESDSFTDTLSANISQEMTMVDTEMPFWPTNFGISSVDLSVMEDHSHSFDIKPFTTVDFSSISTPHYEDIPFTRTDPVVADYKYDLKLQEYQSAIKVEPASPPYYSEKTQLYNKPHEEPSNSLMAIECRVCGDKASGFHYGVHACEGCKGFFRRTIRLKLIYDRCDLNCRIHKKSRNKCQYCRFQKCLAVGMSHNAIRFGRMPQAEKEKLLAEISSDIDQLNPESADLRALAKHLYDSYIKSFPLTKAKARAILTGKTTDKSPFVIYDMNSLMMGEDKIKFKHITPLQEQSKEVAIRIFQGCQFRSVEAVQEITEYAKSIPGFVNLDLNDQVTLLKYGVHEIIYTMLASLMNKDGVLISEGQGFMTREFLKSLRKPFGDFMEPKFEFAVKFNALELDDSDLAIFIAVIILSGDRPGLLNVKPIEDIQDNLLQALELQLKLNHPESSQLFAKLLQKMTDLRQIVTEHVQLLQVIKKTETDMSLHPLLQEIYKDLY

[5] = target: T3, Peroxisome proliferator-activated receptor delta (Homo sapiens) (UniProt Q03181); assay: Displacement of [3H]-[…] from PPARdelta (unknown origin) expressed in baculovirus infected Sf9 insect cells upto 30 uM measured after 10 hrs by microbeta scintillation counting analysis; conditions: dose microM <=30, time 10.0 hrs; in short: as §1
T3 sequence (whole entry): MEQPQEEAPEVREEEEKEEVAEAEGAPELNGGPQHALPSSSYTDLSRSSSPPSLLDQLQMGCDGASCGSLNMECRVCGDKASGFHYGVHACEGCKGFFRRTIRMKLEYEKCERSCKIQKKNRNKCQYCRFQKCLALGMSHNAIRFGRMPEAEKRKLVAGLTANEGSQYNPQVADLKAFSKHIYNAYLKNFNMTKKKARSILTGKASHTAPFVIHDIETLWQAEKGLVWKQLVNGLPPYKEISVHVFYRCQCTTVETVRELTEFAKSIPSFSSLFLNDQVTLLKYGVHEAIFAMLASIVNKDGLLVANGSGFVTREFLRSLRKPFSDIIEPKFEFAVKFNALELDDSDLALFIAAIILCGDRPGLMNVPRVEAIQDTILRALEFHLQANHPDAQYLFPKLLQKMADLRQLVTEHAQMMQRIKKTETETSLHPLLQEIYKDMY

Mus musculus = assay: Hypoglycemic activity in Balb/c mouse assessed as effective dose causing reduction in blood glucose level administered orally 60 mins prior to glucose challenge measured for 60 mins by IPGTT; format: functional; conditions: po, 1 h
[6] = target: Free fatty acid receptor 1 (Mus musculus) (UniProt Q76JU9); assay: Agonist activity at Prolink-tagged mouse GPR40 fused with EA-tagged beta-arrestin expressed in human U2OS cells assessed as induction of beta-arrestin recruitment measured after 90 mins by beta-galactosidase based PathHunter assay relative to control; format: cell-based; conditions: filed as agonist
In short: (§2)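 PathHunter β-gal complementation. Cells were incubated overnight at 5000/well in medium with 1% heat-inactivated FBS. Compound was added as a 20-point 2-fold series from a top final of 100 μM (1% DMSO) for 90 min at 37 °C, followed by detection reagents and chemiluminescence read after 1 h at rt.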

[7] = Protein binding in C57BL/6 mouse plasma at 3 microg/kg, iv by LC-MS/MS analysis; format: ADME, organism-based; conditions: in vivo, 0.003 mg/kg, dose 3 µg/kg
[8] = target: Free fatty acid receptor 1 (Rattus norvegicus, UniProt Q8K3T4); assay: Agonist activity at Prolink-tagged rat GPR40 fused with EA-tagged beta-arrestin expressed in human U2OS cells assessed as induction of beta-arrestin recruitment measured after 90 mins by beta-galactosidase based PathHunter assay; format: cell-based; in short: as §2
[9] = target: Free fatty acid receptor 1 (Mus musculus) (UniProt Q76JU9); assay: Agonist activity at GPR40 in mouse MIN6 cells assessed as induction of glucose-mediated insulin secretion incubated for 2 hrs by ELISA; format: cell-based; conditions: filed as agonist
In short: (§3)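 Glucose-dependent insulin secretion in mouse MIN6 cells or rat islet cells, scored as secretion above the glucose-alone level.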

[10] = target: Free fatty acid receptor 1 (Mus musculus, UniProt Q76JU9); assay: Agonist activity at Prolink-tagged mouse GPR40 fused with EA-tagged beta-arrestin expressed in human U2OS cells assessed as induction of beta-arrestin recruitment measured after 90 mins by beta-galactosidase based PathHunter assay; format: cell-based; in short: as §2
[11] = Drug distribution in C57BL/6 mouse colon at 3 microg/kg, iv administered as single dose observed at 20 to 40 mins by LC-MS/MS analysis; format: ADME, organism-based; conditions: in vivo, 0.003 mg/kg, time 20-40 min, dose 3 µg/kg
In short: (§4)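 Tracer microdose study in fed male C57BL/6 mice: single 3 μg/kg IV dose in 25% HP-BCD. Mice were killed by cervical dislocation, and spleen, ascending colon, skeletal muscle and plasma were sampled at 20 and 40 min.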

[12] = target: Free fatty acid receptor 1 (Rattus norvegicus) (UniProt Q8K3T4); assay: Agonist activity at GPR40 in Sprague-Dawley rat pancreatic islets assessed as induction of glucose-mediated insulin secretion measured after 90 mins in EBSS buffer by ELISA; format: tissue-based; conditions: Pancreatic islet, filed as agonist; in short: as §3
[13] = AUC in hyperglycemic Balb/c mouse plasma at 1 mg/kg measured upto 60 mins; format: ADME, organism-based; design: dose 1 mg/kg, time <=60
[14] = Drug distribution in C57BL/6 mouse spleen at 3 microg/kg, iv administered as single dose observed at 20 to 40 mins by LC-MS/MS analysis; format: ADME, organism-based; conditions: in vivo, 0.003 mg/kg, time 20-40 min, dose 3 µg/kg; in short: as §4
[15] = target: Free fatty acid receptor 1 (Rattus norvegicus) (UniProt Q8K3T4); assay: Agonist activity at Prolink-tagged rat GPR40 fused with EA-tagged beta-arrestin expressed in human U2OS cells assessed as induction of beta-arrestin recruitment measured after 90 mins by beta-galactosidase based PathHunter assay relative to control; format: cell-based; conditions: filed as agonist; in short: as §2
[16] = target: T4, Free fatty acid receptor 1 (Homo sapiens, UniProt O14842); assay: Agonist activity at human recombinant full length GPR40 overexpressed in human HEK293 cells assessed as increase in intracellular calcium level measured over 3 mins by calcium 4 dye based FLIPR assay; format: functional, cell-based
In short: (§5)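 HEK293 cells overexpressing hGPR40 (25K/well) were cultured overnight in DMEM/F12 with 0.2% FBS and geneticin. Compound was tested at 40 μM–0.1 nM final (20-point, 1% DMSO), and FLIPR fluorescence was read over 3 min.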

[17] = target: Voltage-gated inwardly rectifying potassium channel KCNH2 (Homo sapiens, UniProt Q12809); assay: Inhibition of human ERG
[18] = target: T4, Free fatty acid receptor 1; assay: Agonist activity at human recombinant full length GPR40 overexpressed in human HEK293 cells assessed as increase in inositol phosphate accumulation in presence of terbium cryptate-labeled anti IP1/d2-labelled IP1 measured after 120 mins by HTRF assay; format: functional, cell-based
In short: (§6)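 HEK293 hGPR40 cells (20K/well) were cultured overnight, washed, and held in IP1 stimulation buffer. IP-1 was measured by competitive HTRF immunoassay with terbium cryptate anti-IP1 mAb and d2-labelled IP1.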

[19] = target: T4, Free fatty acid receptor 1; assay: Agonist activity at human recombinant full-length Prolink-tagged GPR40 fused with EA-tagged beta-arrestin expressed in human HEK293 cells assessed as induction of beta-arrestin recruitment measured after 90 mins by beta-galactosidase based PathHunter assay relative to control; format: cell-based; conditions: filed as agonist; in short: as §2
[20] = target: T4, Free fatty acid receptor 1; assay: Agonist activity at human recombinant full-length Prolink-tagged GPR40 fused with EA-tagged beta-arrestin expressed in human HEK293 cells assessed as induction of beta-arrestin recruitment measured after 90 mins by beta-galactosidase based PathHunter assay; format: cell-based; in short: as §2
[21] = target: T4, Free fatty acid receptor 1; assay: Agonist activity at human recombinant full length GPR40 overexpressed in human HEK293 cells assessed as increase in inositol phosphate accumulation in presence of terbium cryptate-labeled anti IP1/d2-labelled IP1 measured after 120 mins by HTRF assay relative to AMG837; format: functional, cell-based; conditions: filed as agonist; in short: as §6
[22] = target: T4, Free fatty acid receptor 1; assay: Agonist activity at human recombinant full length GPR40 overexpressed in human HEK293 cells assessed as increase in intracellular calcium level measured over 3 mins by calcium 4 dye based FLIPR assay relative to 100 uM linoleic acid; format: functional, cell-based; conditions: filed as agonist; in short: as §5
[23] = target: T4, Free fatty acid receptor 1; assay: Displacement of [3H]-TAK-875 from human recombinant full-length GPR40 expressed in human HEK293 cell membrane incubated for 2 hrs by solid scintillation counting method; format: cell membranes
Rattus norvegicus [24] = assay: Hypoglycemic activity in Zucker fatty diabetes mellitus rat model assessed as increase in insulin levels in plasma at 3 mg/kg, po administered for 21 days and measured at 10 to 60 mins post glucose challenge on day 1 by OGTT; format: functional, organism-based; conditions: time 21.0 day
Rattus norvegicus [25] = assay: Hypoglycemic activity in Zucker fatty diabetes mellitus rat model assessed as reduction in blood glucose level at 3 mg/kg, po administered for 21 days and measured at 10 to 60 mins post glucose challenge on day 1 by OGTT; format: functional, organism-based; conditions: time 21.0 day

T4 sequence (O14842 whole entry): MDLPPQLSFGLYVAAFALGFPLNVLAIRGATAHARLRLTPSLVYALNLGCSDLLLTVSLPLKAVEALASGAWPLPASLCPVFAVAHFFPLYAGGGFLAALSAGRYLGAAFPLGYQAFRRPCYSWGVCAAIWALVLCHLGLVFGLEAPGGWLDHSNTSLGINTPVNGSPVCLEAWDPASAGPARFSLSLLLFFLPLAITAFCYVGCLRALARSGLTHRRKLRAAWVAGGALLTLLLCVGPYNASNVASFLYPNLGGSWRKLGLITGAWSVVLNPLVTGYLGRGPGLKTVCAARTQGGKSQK
Free fatty acid receptor 1 (Rattus norvegicus, UniProt Q8K3T4), sequence (Q8K3T4 whole entry, the tested form may be a part): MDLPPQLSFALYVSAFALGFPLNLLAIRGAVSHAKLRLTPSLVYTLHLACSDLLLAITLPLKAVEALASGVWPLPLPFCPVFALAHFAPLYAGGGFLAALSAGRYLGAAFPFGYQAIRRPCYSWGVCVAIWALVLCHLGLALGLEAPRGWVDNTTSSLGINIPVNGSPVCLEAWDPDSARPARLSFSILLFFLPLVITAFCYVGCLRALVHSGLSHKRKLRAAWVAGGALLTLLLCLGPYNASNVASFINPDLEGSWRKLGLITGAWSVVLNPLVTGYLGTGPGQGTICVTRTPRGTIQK
Free fatty acid receptor 1 (Rattus norvegicus), sequence (Q8K3T4 whole entry, the tested form may be a part): as above
Free fatty acid receptor 1 (Mus musculus, UniProt Q76JU9), sequence (Q76JU9 whole entry, the tested form may be a part): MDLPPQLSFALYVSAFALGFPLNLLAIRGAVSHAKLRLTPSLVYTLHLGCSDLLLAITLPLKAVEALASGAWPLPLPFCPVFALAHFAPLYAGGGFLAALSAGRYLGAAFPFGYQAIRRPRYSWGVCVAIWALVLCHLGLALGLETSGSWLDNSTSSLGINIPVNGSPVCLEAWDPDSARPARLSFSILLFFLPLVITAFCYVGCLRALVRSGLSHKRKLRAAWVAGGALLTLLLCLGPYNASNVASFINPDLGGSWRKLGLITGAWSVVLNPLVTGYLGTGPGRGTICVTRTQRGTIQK
Free fatty acid receptor 1 (Mus musculus), sequence (Q76JU9 whole entry, the tested form may be a part): as above
Voltage-gated inwardly rectifying potassium channel KCNH2, sequence (Q12809 whole entry): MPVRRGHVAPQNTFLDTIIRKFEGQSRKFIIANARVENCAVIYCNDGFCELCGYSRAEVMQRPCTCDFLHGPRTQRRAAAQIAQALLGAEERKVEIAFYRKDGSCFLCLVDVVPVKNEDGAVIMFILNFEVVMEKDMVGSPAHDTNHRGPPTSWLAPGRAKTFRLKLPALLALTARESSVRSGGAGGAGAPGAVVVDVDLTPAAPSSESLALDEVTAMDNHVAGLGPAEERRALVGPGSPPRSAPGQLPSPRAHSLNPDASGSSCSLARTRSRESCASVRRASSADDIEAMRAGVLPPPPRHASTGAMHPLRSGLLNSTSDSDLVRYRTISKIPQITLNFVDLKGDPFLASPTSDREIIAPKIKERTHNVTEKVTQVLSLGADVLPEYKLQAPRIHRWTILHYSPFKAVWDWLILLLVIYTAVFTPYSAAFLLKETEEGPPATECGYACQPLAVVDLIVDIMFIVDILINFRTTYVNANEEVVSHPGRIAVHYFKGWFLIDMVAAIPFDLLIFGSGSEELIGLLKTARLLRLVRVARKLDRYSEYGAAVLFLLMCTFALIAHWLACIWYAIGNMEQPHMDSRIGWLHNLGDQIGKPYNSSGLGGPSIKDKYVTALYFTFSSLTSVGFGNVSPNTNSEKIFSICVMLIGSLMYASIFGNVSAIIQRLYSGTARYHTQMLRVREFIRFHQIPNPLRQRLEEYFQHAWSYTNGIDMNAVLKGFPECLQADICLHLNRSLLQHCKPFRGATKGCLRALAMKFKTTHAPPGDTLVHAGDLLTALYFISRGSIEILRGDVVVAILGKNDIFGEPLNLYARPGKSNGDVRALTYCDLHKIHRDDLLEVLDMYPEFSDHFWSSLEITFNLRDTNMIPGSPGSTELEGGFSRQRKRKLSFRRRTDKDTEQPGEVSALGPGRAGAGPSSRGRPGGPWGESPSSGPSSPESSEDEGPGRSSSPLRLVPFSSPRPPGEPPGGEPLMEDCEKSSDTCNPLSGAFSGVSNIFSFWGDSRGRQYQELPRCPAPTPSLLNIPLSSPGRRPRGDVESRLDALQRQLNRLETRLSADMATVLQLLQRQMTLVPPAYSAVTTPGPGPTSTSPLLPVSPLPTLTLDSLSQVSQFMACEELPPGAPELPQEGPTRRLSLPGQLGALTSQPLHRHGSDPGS

Structure (SMILES)	Activity [1]	fraction unbound [3]	Activity [4]	Activity [5]	Emax [6] [%]	EC50 [8] [nM]	EC50 [10] [nM]	Emax [15] [%]	EC50 [16] [nM]	EC50 [18] [nM]	Emax [19] [%]	EC50 [20] [nM]	Emax [21] [%]	Emax [22] [%]	Ki [23] [nM]	further results
CN(CCOc1ccc(CC2SC(=O)NC2=O)cc1)c1ccccn1 (centres undefined)																Activity (Rattus norvegicus [24]): inactive; Activity (Rattus norvegicus [25]): inactive
CC#C[C@@H](CC(=O)O)c1ccc(OCc2ccc(CN3CCC4(CC3)CN(C)c3ccc(C)cc34)cc2)cc1	inactive	< 0.01	inactive	inactive	145	4.6	2	138	61	3.5	121	25	231	60	14	
O=C(O)CCc1ccc(OCc2ccc(CN3CCC4(C=Cc5ccccc54)CC3)cc2)cc1Cl	inactive	< 0.01	inactive	inactive	116	540	110	108	140	86	133	740	265	59	200	

Further lines, with some results ahead:

Activity [1]	fraction unbound [3]	Activity [4]	Activity [5]	Emax [6] [%]	EC50 [8] [nM]	EC50 [10] [nM]	Emax [15] [%]	Structure (SMILES)	EC50 [16] [nM]	EC50 [18] [nM]	Emax [19] [%]	EC50 [20] [nM]	Emax [21] [%]	Emax [22] [%]	Ki [23] [nM]	further results
inactive	< 0.01	inactive	inactive					Cc1cc(OCCCS(C)(=O)=O)cc(C)c1-c1cccc(COc2ccc3c(c2)OC[C@H]3CC(=O)O)c1								AUC at 1 h [2]: 7370 ng·h/mL; ED90 (Mus musculus): 29.4 mg/kg
inactive	< 0.01	inactive	inactive	137	3.2	1.5	148	CC#C[C@@H](CC(=O)O)c1ccc(OCc2cccc(-c3ccc(C(F)(F)F)cc3)c2)cc1								PPB [7]: Active; Activity [9]: Active; Drug uptake [11]: Not Active; Activity [12]: Active; AUC at 1 h [13]: 33900 ng·h/mL; Drug uptake [14]: Not Active; ED90 (Mus musculus): 1 mg/kg
inactive	< 0.01	inactive	inactive	128	3	1.4	119	CC#C[C@@H](CC(=O)O)c1ccc(OCc2ccc(CN3CCC4(C=Cc5ccccc54)CC3)c(OC)c2)cc1	17	7.4	140	10	345	61	2.5	Ki [17]: 6.3 µM
inactive	< 0.01	inactive	inactive	141	4.5	2.1	159	CC#C[C@@H](CC(=O)O)c1ccc(OCc2ccc(CN3CCC4(CC3)CC(=O)c3ccccc3O4)cc2)cc1	65	8.3	147	26	228	56	16	
